# Experimental data published in ChEMBL document CHEMBL3046679, “Design, synthesis, and biological activities of arylmethylamine substituted chlorotriazine and methylthiotriazine compounds” (J Agric Food Chem, 2011).
# Activity calls are given as the source filed them. The rule behind the calls is not given here.
# Legend:
# Puccinia triticina [1] = test: Fungicidal activity against Puccinia triticina assessed as inhibition of disease development in compound treated leaf pieces at 200 ppm relative to untreated control (wheat-curative); assay type: functional
# In short: (§1)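 Curative wheat leaf-piece test against Puccinia triticina. Leaf pieces inoculated with spores first, then treated with formulated compound at 200, 60 or 20 ppm. Disease scored 3–9 days after inoculation as percent inhibition versus untreated controls. Values are the mean across replicates.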
# Brassica napus [2] = test: Herbicidal activity against Brassica napus (oilseed rape) at 1.5 kg/ha postemergence treatment measured after 10 days by glasshouse test; assay type: functional; conditions: post-emergence, 240 h
# In short: (§2)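 Glasshouse pre/postemergence test, each treatment in triplicate. Above-ground fresh weight measured 10 days after treatment. Result expressed as percent inhibition versus control, from 0 (no control) to 100 (complete control); glyphosate used as positive control.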
# Puccinia triticina [3] = test: Fungicidal activity against Puccinia triticina assessed as inhibition of disease development in compound treated leaf pieces at 60 ppm relative to untreated control (wheat-curative); assay type: functional; in short: as §1
# [4] = test system: Blumeria graminis f. sp. tritici; test: Fungicidal activity against Blumeria graminis f. sp. tritici assessed as inhibition of disease development in compound treated leaf pieces at 200 ppm relative to untreated control (wheat-preventative); assay type: functional
# Plasmopara viticola [5] = test: Fungicidal activity against Plasmopara viticola assessed as inhibition of disease development in compound treated leaf pieces at 200 ppm relative to untreated control (grapevine-preventative); assay type: functional
# In short: (§3)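 Preventative leaf-piece test on host tissue (tomato, vine, wheat or barley). Formulated compound applied at 200, 60 and 20 ppm before spore inoculation. Disease scored 3–9 days after inoculation, depending on the pathogen, as percent inhibition of disease development versus untreated controls. Values are the mean across replicates.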
# Echinochloa crus-galli [6] = test: Herbicidal activity against Echinochloa crus-galli (barnyard grass) at 1.5 kg/ha preemergence treatment measured after 10 days by glasshouse test; assay type: functional; conditions: pre-emergence, 240 h; in short: as §2
# [7] = test system: Blumeria graminis f. sp. tritici; test: Fungicidal activity against Blumeria graminis f. sp. tritici assessed as inhibition of disease development in compound treated leaf pieces at 20 ppm relative to untreated control (wheat-preventative); assay type: functional
# Phytophthora infestans [8] = test: Fungicidal activity against Phytophthora infestans assessed as inhibition of mycelia growth at 200 ppm; assay type: functional, organism-based
# Pyrenophora teres [9] = test: Fungicidal activity against Pyrenophora teres assessed as inhibition of disease development in compound treated leaf pieces at 60 ppm relative to untreated control (barley-preventative); assay type: functional; in short: as §3
# Brassica napus [10] = test: Herbicidal activity against Brassica napus (oilseed rape) at 1.5 kg/ha preemergence treatment measured after 10 days by glasshouse test; assay type: functional; conditions: pre-emergence, 240 h; in short: as §2
# Phytophthora infestans [11] = test: Fungicidal activity against Phytophthora infestans assessed as inhibition of disease development in compound treated leaf pieces at 20 ppm relative to untreated control (tomato-preventative); assay type: functional; in short: as §3
# Parastagonospora nodorum [12] = test: Fungicidal activity against Phaeosphaeria nodorum assessed as inhibition of disease development in compound treated leaf pieces at 60 ppm relative to untreated control (wheat preventative); assay type: functional; in short: as §3
# Plasmopara viticola [13] = test: Fungicidal activity against Plasmopara viticola assessed as inhibition of disease development in compound treated leaf pieces at 20 ppm relative to untreated control (grapevine-preventative); assay type: functional; in short: as §3
# Puccinia triticina [14] = test: Fungicidal activity against Puccinia triticina assessed as inhibition of disease development in compound treated leaf pieces at 20 ppm relative to untreated control (wheat-preventative); assay type: functional; in short: as §3
# Pyrenophora teres [15] = test: Fungicidal activity against Pyrenophora teres assessed as inhibition of disease development in compound treated leaf pieces at 20 ppm relative to untreated control (barley-preventative); assay type: functional; in short: as §3
# Aphididae = test: Insecticidal activity against Aphididae (aphids) assessed as mortality at 1000 ppm by leaf-disk assay; assay type: functional, organism-based
# In short: (§4)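 Leaf-disk assay at 1000 ppm, three replicates. Plates kept 5–9 days in controlled-environment cabinets. Mortality judged against untreated wells: 99 for significant mortality, 0 otherwise. Values are the mean of three; thiamethoxam and indoxacarb used as positive controls.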
# Heliothis virescens = test: Insecticidal activity against Lepidoptera Heliothis virescens (tobacco budworm) assessed as mortality at 1000 ppm by leaf-disk assay; assay type: functional, organism-based; in short: as §4
# [16] = test system: Blumeria graminis f. sp. tritici; test: Fungicidal activity against Blumeria graminis f. sp. tritici assessed as inhibition of disease development in compound treated leaf pieces at 60 ppm relative to untreated control (wheat-preventative); assay type: functional
# Triticum aestivum = test: Phytotoxicity against Triticum aestivum (wheat) plant at 200 ppm; assay type: organism-based; conditions: in vivo
# Echinochloa crus-galli [17] = test: Herbicidal activity against Echinochloa crus-galli (barnyard grass) at 1.5 kg/ha postemergence treatment measured after 10 days by glasshouse test; assay type: functional; conditions: post-emergence, 240 h; in short: as §2
# Puccinia triticina [18] = test: Fungicidal activity against Puccinia triticina assessed as inhibition of disease development in compound treated leaf pieces at 20 ppm relative to untreated control (wheat-curative); assay type: functional; in short: as §1
# Pyrenophora teres [19] = test: Fungicidal activity against Pyrenophora teres assessed as inhibition of disease development in compound treated leaf pieces at 200 ppm relative to untreated control (barley-preventative); assay type: functional; in short: as §3
# Alternaria solani [20] = test: Fungicidal activity against Alternaria solani assessed as inhibition of disease development in compound treated leaf pieces at 200 ppm relative to untreated control (tomato-preventative); assay type: functional; in short: as §3
# Parastagonospora nodorum [21] = test: Fungicidal activity against Phaeosphaeria nodorum assessed as inhibition of disease development in compound treated leaf pieces at 20 ppm relative to untreated control (wheat preventative); assay type: functional; in short: as §3
# Plasmopara viticola [22] = test: Fungicidal activity against Plasmopara viticola assessed as inhibition of disease development in compound treated leaf pieces at 60 ppm relative to untreated control (grapevine-preventative); assay type: functional; in short: as §3
# Puccinia triticina [23] = test: Fungicidal activity against Puccinia triticina assessed as inhibition of disease development in compound treated leaf pieces at 60 ppm relative to untreated control (wheat-preventative); assay type: functional; in short: as §3
# Pythium dissimile = test: Fungicidal activity against Pythium dissimile assessed as inhibition of mycelia growth at 2 ppm; assay type: functional, organism-based
# In short: (§5)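 Mycelial growth test in 96-well plates: compound incorporated into artificial growth medium at 2 ppm, two replicates per rate. Each well scored 99 for complete, 55 for partial or 0 for no inhibition. Values are the mean across replicates; azoxystrobin and prochloraz used as positive controls.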
# Phytophthora infestans [24] = test: Fungicidal activity against Phytophthora infestans assessed as inhibition of disease development in compound treated leaf pieces at 200 ppm relative to untreated control (tomato-preventative); assay type: functional; in short: as §3
# Uromyces viciae-fabae = test: Fungicidal activity against Uromyces viciae-fabae assessed as inhibition of mycelia growth at 100 ppm; assay type: functional, organism-based
# In short: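 Leaf-piece assay on bean at 100 ppm, with compound applied before spore inoculation and two replicates. Each well scored 99 for complete inhibition, 55 for partial and 0 for none; value is the mean score across replicates.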
# Fusarium graminearum = test: Fungicidal activity against Fusarium graminearum assessed as inhibition of mycelia growth at 2 ppm; assay type: functional, organism-based; in short: as §5
# Puccinia triticina [25] = test: Fungicidal activity against Puccinia triticina assessed as inhibition of disease development in compound treated leaf pieces at 200 ppm relative to untreated control (wheat-preventative); assay type: functional; in short: as §3
# Alternaria solani [26] = test: Fungicidal activity against Alternaria solani assessed as inhibition of disease development in compound treated leaf pieces at 60 ppm relative to untreated control (tomato-preventative); assay type: functional; in short: as §3
# Alternaria solani [27] = test: Fungicidal activity against Alternaria solani assessed as inhibition of disease development in compound treated leaf pieces at 20 ppm relative to untreated control (tomato-preventative); assay type: functional; in short: as §3
# Phytophthora infestans [28] = test: Fungicidal activity against Phytophthora infestans assessed as inhibition of disease development in compound treated leaf pieces at 60 ppm relative to untreated control (tomato-preventative); assay type: functional; in short: as §3
# Alternaria solani [29] = test: Fungicidal activity against Alternaria solani assessed as inhibition of mycelia growth at 2 ppm; assay type: functional, organism-based; in short: as §5
structure (smiles),measurement,setting,value
CSc1nc(NCc2cc(-c3ccccc3)no2)nc(NC(C)C)n1,inhibition at 200 ppm,Puccinia triticina [1],100%
same,inhibition at 1500 g/ha,Brassica napus [2],100%
same,inhibition at 60 ppm,Puccinia triticina [3],100%
same,inhibition at 200 ppm,[4],70%
same,inhibition at 200 ppm,Plasmopara viticola [5],0%
same,inhibition at 1500 g/ha,Echinochloa crus-galli [6],37.6%
same,inhibition at 20 ppm,[7],0%
same,inhibition,Phytophthora infestans [8],inactive
same,inhibition at 60 ppm,Pyrenophora teres [9],0%
same,inhibition at 1500 g/ha,Brassica napus [10],33.1%
same,inhibition at 20 ppm,Phytophthora infestans [11],0%
same,inhibition at 60 ppm,Parastagonospora nodorum [12],70%
same,inhibition at 20 ppm,Plasmopara viticola [13],0%
same,inhibition at 20 ppm,Puccinia triticina [14],0%
same,inhibition at 20 ppm,Pyrenophora teres [15],0%
same,mortality,Aphididae,inactive
same,mortality,Heliothis virescens,inactive
same,inhibition at 60 ppm,[16],70%
same,Activity,Triticum aestivum,Toxic
same,inhibition at 1500 g/ha,Echinochloa crus-galli [17],14.3%
same,inhibition at 20 ppm,Puccinia triticina [18],70%
same,inhibition at 200 ppm,Pyrenophora teres [19],0%
same,inhibition at 200 ppm,Alternaria solani [20],0%
same,inhibition at 20 ppm,Parastagonospora nodorum [21],0%
same,inhibition at 60 ppm,Plasmopara viticola [22],0%
same,inhibition at 60 ppm,Puccinia triticina [23],70%
same,inhibition,Pythium dissimile,inactive
same,inhibition at 200 ppm,Phytophthora infestans [24],0%
same,inhibition,Uromyces viciae-fabae,Active
same,inhibition,Fusarium graminearum,inactive
same,inhibition at 200 ppm,Puccinia triticina [25],100%
same,inhibition at 60 ppm,Alternaria solani [26],0%
same,inhibition at 20 ppm,Alternaria solani [27],0%
same,inhibition at 60 ppm,Phytophthora infestans [28],0%
same,inhibition,Alternaria solani [29],inactive
